# ChEMBL document CHEMBL1124368 (J Med Chem, 1989)
# How the values were obtained:
# [1] = target: T1, Dihydrofolate reductase (Rattus norvegicus, UniProt Q920D2); assay: In vitro inhibitory concentration against rat liver dihydrofolate reductase(DHFR); conditions: read-out: I50
# T1 sequence (Q920D2 whole entry): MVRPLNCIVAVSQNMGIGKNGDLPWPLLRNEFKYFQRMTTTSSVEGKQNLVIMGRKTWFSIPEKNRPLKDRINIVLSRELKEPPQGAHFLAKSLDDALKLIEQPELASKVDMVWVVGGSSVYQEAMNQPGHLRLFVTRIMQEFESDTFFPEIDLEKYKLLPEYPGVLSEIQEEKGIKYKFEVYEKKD
# In short: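 Partially purified rat liver DHFR, prepared by the Bertino and Fischer method, assayed spectrophotometrically at 340 nm. I50 is the final inhibitor concentration that cuts the reaction rate to 50% of the uninhibited rate. […] Inhibitors were dissolved in 0.1 M HCl or 95% ethanol.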
# [2] = tested on: Mus musculus; assay: Tumor volume in 24 days after tumor implantation at a dose of 12.5 mg/kg/day; format: functional
# In short: (§1)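 10⁶ M5076 reticulum cell sarcoma cells were injected im into the left leg of female BDF₁ mice, five per group, on day 0. Compound in 10–20% DMSO/arachis oil was dosed ip daily on days 1–17. Tumor volumes (mm³) were recorded on days 12, 16, 20 and 24 after implantation, with NM marking a tumor that could not be measured.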
# [3] = tested on: Mus musculus; assay: Tumor volume in 20 days after tumor implantation at a dose of 3.125 mg/kg/day; format: functional; in short: as §1
# [4] = tested on: Mus musculus; assay: Mean of weight gain from day 0 to day 24 at a dose of 25 mg/kg/day of compound; format: functional; set-up: unit not given here
# In short: (§2)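 M5076 reticulum cell sarcoma: 10⁶ cells implanted im into the left leg of female BDF₁ mice (groups of five) on day 0. Drug in 10–20% DMSO in arachis oil was given ip daily on days 1–17. Weight change is the mean weight gain from day 0 to day 24.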
# [5] = tested on: Mus musculus; assay: (§3) Mean of weight gain from day 0 to day 24 at a dose of 3.125 mg/kg/day of compound; format: functional; set-up: unit not given here; in short: as §2
# [6] = tested on: Mus musculus; assay: Tumor volume in 24 days after tumor implantation at a dose of 3.125 mg/kg/day; format: functional; in short: as §1
# [7] = tested on: Mus musculus; assay: Tumor volume in 24 days after tumor implantation at a dose of 25 mg/kg/day of compound; format: functional; in short: as §1
# [8] = tested on: Mus musculus; assay: Tumor volume in 20 days after tumor implantation at a dose of 6.25 mg/kg/day of compound; format: functional; in short: as §1
# [9] = tested on: Mus musculus; assay: Ratio of tumor volume of test(T) animals compared to control(C) animals x 100 T/C(%)] at a dose of 12.50 mg/kg/day; format: functional
# In short: (§4)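 M5076 reticulum cell sarcoma: 10⁶ cells implanted im into the left leg of female BDF₁ mice (groups of five) on day 0. Treatment was ip, daily on days 1–17, in 10–20% DMSO in arachis oil. T/C% is treated tumor volume over control tumor volume × 100.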
# [10] = tested on: Mus musculus; assay: Mean of weight gain from day 0 to day 24 at a dose of 6.25 mg/kg/day; format: functional; set-up: unit not given here; in short: as §2
# [11] = tested on: Mus musculus; assay: Ratio of tumor volume of test(T) animals compared to control(C) animals x 100 T/C(%)] at a dose of 6.25 mg/kg/day; format: functional; in short: as §4
# [12] = tested on: Mus musculus; assay: Ratio of tumor volume of test(T) animals compared to control(C) animals x 100 T/C(%)] at a dose of 3.125 mg/kg/day; format: functional; in short: as §4
# [13] = tested on: Mus musculus; assay: Mean of weight gain from day 0 to day 24 at a dose of 12.5 mg/kg/day of compound; format: functional; set-up: unit not given here; in short: as §2
# [14] = tested on: Mus musculus; assay: Ratio of tumor volume of test(T) animals compared to control(C) animals x 100 T/C(%)] at a dose of 25 mg/kg/day; format: functional; in short: as §4
# [15] = tested on: Mus musculus; assay: Tumor volume in 24 days after tumor implantation at a dose of 6.25 mg/kg/day; format: functional; in short: as §1
# [16] = tested on: Mus musculus; assay: Tumor volume in 16 days after tumor implantation at a dose of 50 mg/kg/day of compound; NM=Tumor not measurable; format: functional, organism-based; in short: as §1
# [17] = tested on: Mus musculus; assay: Tumor volume in 16 days after tumor implantation at a dose of 3.125 mg/kg/day of compound; format: functional; in short: as §1
# [18] = tested on: Mus musculus; assay: as §3; format: functional; in short: as §2
# [19] = tested on: Mus musculus; assay: Number of survivors versus treated on day 24 at a dose of 12.5 mg/kg/day of compound; Tumor not measurable; format: functional, organism-based
# [20] = tested on: Mus musculus; assay: Number of survivors versus treated on day 24 at a dose of 6.25 mg/kg/day of compound; Tumor not measurable; format: functional, organism-based
smiles,measurement,setting,value
CCc1nc(N)nc(N)c1-c1ccc(N2CCCC2)c(N)c1,IC50,[1],> 25 µM
CCc1nc(N)nc(N)c1-c1ccc(N2CCOCC2)c([N+](=O)[O-])c1,IC50,[1],8 µM
CCc1nc(N)nc(N)c1-c1ccc(N2CCN(C)CC2)c([N+](=O)[O-])c1,IC50,[1],3.9 µM
CCc1nc(N)nc(N)c1-c1ccc(NC)c([N+](=O)[O-])c1,Tumor volume,[2],462 mm**3
same,Tumor volume,[3],822 mm**3
same,Weight change,[4],2.1
same,Weight change,[5],4.3
same,Tumor volume,[6],1407 mm**3
same,Tumor volume,[7],220 mm**3
same,Tumor volume,[8],640 mm**3
same,Antitumor activity,[9],20%
same,Weight change,[10],3.3
same,Antitumor activity,[11],35%
same,Antitumor activity,[12],61%
same,Weight change,[13],2.1
same,Antitumor activity,[14],10%
same,Tumor volume,[15],805 mm**3
same,Tumor volume,[16],Not measurable
CCc1nc(N)nc(N)c1-c1ccc(NCc2ccc(Cl)cc2)c([N+](=O)[O-])c1,Tumor volume,[2],380 mm**3
same,Tumor volume,[3],552 mm**3
same,Weight change,[5],3.2
same,Tumor volume,[6],873 mm**3
same,Antitumor activity,[9],13%
same,Weight change,[10],3.3
same,Antitumor activity,[11],20%
same,Antitumor activity,[12],29%
same,Weight change,[13],2.9
same,Tumor volume,[15],597 mm**3
CCc1nc(N)nc(N)c1-c1ccc(NCc2ccc(OC)c(OC)c2)c([N+](=O)[O-])c1,Weight change,[5],1
same,Tumor volume,[6],371 mm**3
same,Weight change,[10],0.9
same,Antitumor activity,[11],9%
same,Antitumor activity,[12],10%
same,Tumor volume,[15],324 mm**3
CCc1nc(N)nc(N)c1-c1ccc(N2CCCCC2)c(N)c1,IC50,[1],> 25 µM
CCc1nc(N)nc(N)c1-c1ccc(Cl)c([N+](=O)[O-])c1,IC50,[1],0.08 µM
CCc1nc(N)nc(N)c1-c1ccc(N(C)C2CCCCC2)c(N)c1,IC50,[1],8.5 µM
CCc1nc(N)nc(N)c1-c1ccc(NCc2ccc(OC)cc2)c([N+](=O)[O-])c1,Tumor volume,[2],636 mm**3
same,Tumor volume,[3],831 mm**3
same,Weight change,[4],0.2
same,Weight change,[5],4.1
same,Tumor volume,[6],1482 mm**3
same,IC50,[1],0.02 µM
same,Tumor volume,[8],416 mm**3
same,Antitumor activity,[9],21%
same,Weight change,[10],3.6
same,Antitumor activity,[11],30%
same,Antitumor activity,[12],50%
same,Weight change,[13],2.3
same,Antitumor activity,[14],<8%
same,Tumor volume,[15],875 mm**3
same,Tumor volume,[17],306 mm**3
CCc1nc(N)nc(N)c1-c1ccc([N+](=O)[O-])c(N(C)Cc2ccccc2)c1,IC50,[1],0.44 µM
CCc1nc(N)nc(N)c1-c1ccc(N2CCN(C)CC2)c(N)c1,IC50,[1],> 25 µM
CCc1nc(N)nc(N)c1-c1ccc(N2CCNCC2)c(N)c1,IC50,[1],> 25 µM
CCc1nc(N)nc(N)c1-c1ccc(NCc2ccc(F)cc2)c([N+](=O)[O-])c1,Tumor volume,[2],386 mm**3
same,Tumor volume,[3],539 mm**3
same,Weight change,[4],4.3
same,Tumor volume,[6],1555 mm**3
same,Antitumor activity,[9],17%
same,Weight change,[10],2.5
same,Weight change,[18],3.8
same,Antitumor activity,[11],20%
same,Antitumor activity,[12],68%
same,Weight change,[13],2
same,Antitumor activity,[14],<8%
same,Tumor volume,[15],448 mm**3
same,Tumor volume,[17],337 mm**3
CCc1nc(N)nc(N)c1-c1ccc(NCc2ccc(C(F)(F)F)cc2)c([N+](=O)[O-])c1,Tumor volume,[2],265 mm**3
same,Tumor volume,[3],627 mm**3
same,Weight change,[4],6.2
same,Weight change,[5],3.4
same,Tumor volume,[6],948 mm**3
same,Antitumor activity,[9],12%
same,Weight change,[10],2.3
same,Antitumor activity,[11],20%
same,Antitumor activity,[12],40%
same,Weight change,[13],2
same,Antitumor activity,[14],<8%
same,Tumor volume,[15],454 mm**3
same,Tumor volume,[17],291 mm**3
CCc1nc(N)nc(N)c1-c1ccc(N(C)C)cc1,IC50,[1],6.2 µM
CCc1nc(N)nc(N)c1-c1ccc(N2CCNCC2)c([N+](=O)[O-])c1,IC50,[1],3.1 µM
CCc1nc(N)nc(N)c1-c1ccc(N(C)Cc2ccccc2)c(N)c1,IC50,[1],0.1 µM
CCc1nc(N)nc(N)c1-c1ccc(N2CCCC2)c([N+](=O)[O-])c1,IC50,[1],1.7 µM
CCc1nc(N)nc(N)c1-c1ccc(N(CC)Cc2ccccc2)c([N+](=O)[O-])c1,Tumor volume,[2],316 mm**3
same,Tumor volume,[3],698 mm**3
same,Weight change,[4],0.8
same,Weight change,[5],2.3
same,Tumor volume,[6],1375 mm**3
same,Tumor volume,[8],492 mm**3
same,Antitumor activity,[9],12%
same,Weight change,[10],1.6
same,Survivors,[19],Not measurable
same,Antitumor activity,[11],31%
same,Antitumor activity,[12],50%
same,Weight change,[13],1.1
same,Antitumor activity,[14],<8%
same,Tumor volume,[15],854 mm**3
same,Survivors,[20],Not measurable
CCc1nc(N)nc(N)c1-c1ccc(N(C)C)c(N)c1,IC50,[1],67 µM
CCc1nc(N)nc(N)c1-c1ccc(N2CCOCC2)c(N)c1,IC50,[1],> 25 µM
CCc1nc(N)nc(N)c1-c1ccc(N(CC)Cc2ccccc2)c(N)c1,IC50,[1],4 µM
CCc1nc(N)nc(N)c1-c1ccc([N+](=O)[O-])c(NCc2ccccc2)c1,IC50,[1],9.2 µM
CCc1nc(N)nc(N)c1-c1ccc(NCc2ccccc2)c([N+](=O)[O-])c1,Tumor volume,[2],586 mm**3
same,Tumor volume,[3],443 mm**3
same,Weight change,[4],1.7
same,Weight change,[5],2.2
same,Tumor volume,[6],1454 mm**3
same,Tumor volume,[8],301 mm**3
same,Antitumor activity,[9],21%
same,Weight change,[10],2.1
same,Antitumor activity,[11],34%
same,Antitumor activity,[12],53%
same,Weight change,[13],1.6
same,Antitumor activity,[14],<8%
same,Tumor volume,[15],932 mm**3
